Screening data deposited in PubChem by Sanford-Burnham Center for Chemical Genomics.
In the library only some 1.3% were active in any assay of this set; here they are far more common.
G6PDH CS = inhibits Leuconostoc G6PDH, flagging false hits in G6PDH-based assays | 200,000 compounds, 0.12% hits | Purified L. mesenteroides G6PDH, diaphorase/resazurin coupled fluorescence, 45 min | AID 1020 | inhibition, % at 5 µM; in the data active = inhibition above about 50%
HKDC1 inhibitor = blocks human hexokinase HKDC1 activity; Q2TB90; recombinant HKDC1, G6PDH/diaphorase resazurin coupled fluorescence; inhibition, % at 20 µM; 340,000 compounds, 0.16% hits;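 active = inhibition above about 35% when tested at 20 µM, limit read from the data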
Target sequence (Q2TB90 whole entry, looked up): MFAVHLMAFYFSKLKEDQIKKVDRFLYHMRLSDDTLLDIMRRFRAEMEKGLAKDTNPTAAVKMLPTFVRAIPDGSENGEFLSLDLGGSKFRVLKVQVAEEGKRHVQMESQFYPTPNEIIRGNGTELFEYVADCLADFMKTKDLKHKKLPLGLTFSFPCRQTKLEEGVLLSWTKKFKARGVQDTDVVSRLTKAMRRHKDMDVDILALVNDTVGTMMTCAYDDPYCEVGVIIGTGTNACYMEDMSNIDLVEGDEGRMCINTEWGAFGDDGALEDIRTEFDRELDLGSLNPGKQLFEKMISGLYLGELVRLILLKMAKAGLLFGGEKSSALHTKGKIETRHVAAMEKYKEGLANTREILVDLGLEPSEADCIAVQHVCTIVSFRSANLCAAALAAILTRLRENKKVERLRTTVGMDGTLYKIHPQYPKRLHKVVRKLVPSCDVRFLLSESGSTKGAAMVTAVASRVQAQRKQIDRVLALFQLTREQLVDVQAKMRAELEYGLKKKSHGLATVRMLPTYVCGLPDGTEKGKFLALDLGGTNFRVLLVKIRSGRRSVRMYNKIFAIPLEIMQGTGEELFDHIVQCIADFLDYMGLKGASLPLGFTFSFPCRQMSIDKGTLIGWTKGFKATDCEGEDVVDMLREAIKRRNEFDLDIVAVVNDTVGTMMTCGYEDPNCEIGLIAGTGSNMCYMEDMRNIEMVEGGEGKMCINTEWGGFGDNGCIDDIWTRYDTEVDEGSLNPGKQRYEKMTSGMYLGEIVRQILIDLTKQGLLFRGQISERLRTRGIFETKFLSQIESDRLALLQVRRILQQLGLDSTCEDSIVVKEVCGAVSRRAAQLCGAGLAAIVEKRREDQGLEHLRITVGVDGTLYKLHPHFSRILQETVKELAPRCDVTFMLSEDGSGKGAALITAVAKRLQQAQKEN
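Material: recombinant HKDC1 hexokinase; Amount: HKDC1 at 5 µg/mL; Medium: Tris pH 8.0 buffer with MgCl2, Tween-20, BSA, BME; Schedule: 90 min reaction incubation at room temperature, dark; Technique: coupled resazurin fluorescence, excitation 525 nm, emission 613 nm.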
Diaph inh CS = diaphorase inhibition or chemical oxidation counter-screen | diaphorase resazurin-to-resorufin fluorescence, NADH, 16 min; bacterial (C. kluyveri) enzyme, not human | inhibition, % at 20 µM | 190,000 compounds, 0.69% hits | AID 1217;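 active = primary screen inhibition at 20 µM above a set limit, cut at about 50% in these data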
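material = Clostridium kluyveri diaphorase enzyme | amount = 0.14 U/mL diaphorase, enzyme working solution | schedule = incubation 16 min, room temperature | detection = fluorescence of resorufin formed from resazurin, Ex 544/Em 590 nm | benchmarks = positive control minus NADH, DMSO neutral control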
PfG6PD inh = PfG6PD (Plasmodium falciparum) enzyme inhibition | AID 504690 | 350,000 compounds, 0.78% hits | inhibition, % at 20 µM | PfGluPho enzyme, NADPH resazurin-diaphorase fluorescence;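 active = inhibition reaching at least a set limit at 20 µM in the primary screen, cut at about 59% in these data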
Each line names hits and unclear results; the compound was inactive in the other large screens.

CN(C(=S)NC(=O)C12CC3CC(CC(C3)C1)C2)c1ccc(O)cc1	PfG6PD inh 103 (no result: G6PDH CS, Diaph inh CS)
COc1cc(CN2CCC(C(=O)N3CCCC(C)C3)CC2)cc(OC)c1O (configuration not stated)	G6PDH CS 53
Nc1nc2c(s1)COc1ccccc1-2	none
CCc1ccc(-n2c(C)cc(/C=N/NC(=O)c3ccncc3)c2C)cc1	Diaph inh CS 84
Cc1cccnc1NCc1ccc(O)c2ncccc12	Diaph inh CS 77.2
COc1ccc(C(C)=O)cc1CSCCC(=O)O	none
O=C(ONC(=O)C1C2C=CC(C2)C1C(=O)NOC(=O)c1ccccc1)c1ccccc1 (configuration not stated)	none (no result: G6PDH CS, Diaph inh CS)
CCOC(=O)c1ccc(N2CSC3=C(C#N)C(c4cccs4)CC(=O)N3C2)cc1 (configuration not stated)	none
Cc1snc(SCC(=O)c2ccc([N+](=O)[O-])cc2)c1C#N	PfG6PD inh 62.2
O=C(COc1ccccc1Br)Nc1ccc2c(c1)OCCCO2	none (no result: G6PDH CS, Diaph inh CS)
CN1C(=S)SC(/[N+]([O-])=C/c2ccc(Cl)cc2)C1(C)C (configuration not stated)	none (no result: G6PDH CS, Diaph inh CS)
COc1cc(NC(C)=O)c2ncccc2c1[N+](=O)[O-]	Diaph inh CS 61
CC(NC(=O)CNC(=O)c1ccccc1F)c1ccc(-n2ccnc2)cc1 (configuration not stated)	none (no result: G6PDH CS, Diaph inh CS)
CCc1ccc(N2CSC3=C(C#N)C(c4cccs4)CC(=O)N3C2)cc1 (configuration not stated)	PfG6PD inh 62.4
COC(=O)c1ccc(COC(=O)c2ccc(CS(=O)(=O)c3ccc(C)cc3)cc2)cc1	none
O=c1[nH]c2c(oc3ccccc32)c(=O)n1Cc1ccccc1	none (no result: G6PDH CS, Diaph inh CS)
c1ccc(-c2nnc(-c3ccccc3)nn2)cc1	none (no result: G6PDH CS, Diaph inh CS)
CC(NC(=O)CN(Cc1ccccc1)S(=O)(=O)c1ccccc1)c1cccnc1 (configuration not stated)	none (no result: G6PDH CS, Diaph inh CS)
O=C(COc1ccc(Cl)cc1Br)Nc1ccncc1	none (no result: G6PDH CS, Diaph inh CS)
Cc1cc(O)ccc1Nc1nc2ccccc2nc1Nc1ccc(O)cc1C	Diaph inh CS 59
CCCSc1cc(NCCOC(C)=O)c([N+](=O)[O-])c2nonc12	none
Cn1cnnc1SCC(=O)NC1CC1	none (no result: G6PDH CS, Diaph inh CS)
CCN(CC)CCCNC(=O)C1CCC(CNS(=O)(=O)c2ccc(Cl)cc2)CC1 (configuration not stated)	none (no result: G6PDH CS, Diaph inh CS)
Cc1c(Cc2ccccc2)c(=O)oc2c(O)c(O)ccc12	Diaph inh CS 72.7
CC(=O)OCCNc1cc(SC(C)C)c2nonc2c1[N+](=O)[O-]	Diaph inh CS 52
O=C(/C=C/c1ccccc1)NC(=S)NNC(=O)c1ccco1	Diaph inh CS 52.3
Cn1cc2ccc(N)cc2n1	G6PDH CS 54, Diaph inh CS 70
COc1ccc(CNCCCC(=O)Nc2c(Cl)ccc(C)c2Cl)cc1OC	none (no result: G6PDH CS, Diaph inh CS)
CN(C(=O)C=Cc1ccccc1)c1ccccc1	none (no result: G6PDH CS, Diaph inh CS)
CNc1ccc(Br)cc(C(=O)/C=C/c2ccc(OC)cc2)c1=O	none
CC(/C=N/n1c(-c2cc(C)[nH]n2)n[nH]c1=S)=C\c1ccco1	none (no result: G6PDH CS, Diaph inh CS)
CCCC(=O)OCCNc1cc(SCc2ccco2)c2nonc2c1[N+](=O)[O-]	Diaph inh CS 71
CC(=O)Oc1cc2oc(=O)cc(C)c2cc1OC(C)=O	Diaph inh CS 52
c1ccc(-c2cc(N3CCCCCC3)n[nH]2)cc1	Diaph inh CS 59
CCCc1cc(-c2nc(N)ncc2-c2ccc3c(c2)OCCCO3)c(O)cc1OC	PfG6PD inh 70.9
COc1ccccc1C1(O)C(=O)Nc2ccccc21 (configuration not stated)	none (no result: G6PDH CS, Diaph inh CS)
CCCN1C(=O)c2cccc3c(N4CCCCC4)ccc(c23)C1=O	none
COc1cccc(C(=O)NCCSc2ccc(F)cc2)c1	Diaph inh CS 56
O=C(COc1ccccc1)c1cn(CC(=O)N2CCCC2)c2ccccc12	Diaph inh CS 94.5
Oc1ccc(/C=N/N(Cc2ccccc2)c2ccccc2)c(O)c1O	Diaph inh CS 87
Oc1ccc(N=Cc2ccc(OCc3ccccc3)cc2)cc1	Diaph inh CS 53, PfG6PD inh 87
COc1cccc(/C=N/n2c(-c3n[nH]c4c3CCC4)n[nH]c2=S)c1O	Diaph inh CS 58.3
Cc1ccc(C(=O)Oc2csc(=S)n2C(=O)c2ccc(C)cc2)cc1	PfG6PD inh 60.1
O=C(Nc1cccn(Cc2cccc(F)c2)c1=O)NC1CCCCC1	Diaph inh CS 50
O=C(NC(=S)NNC(=O)c1cc2ccccc2cc1O)c1ccco1	none
COc1cccc(N2CCN(CC(=O)NC(=O)NC3CCCCC3)CC2)c1	none (no result: G6PDH CS, Diaph inh CS)
CC(C)(C)NC(=O)CCN(/N=C/c1ccccc1O)C1=NS(=O)(=O)c2ccccc21	none (no result: G6PDH CS, Diaph inh CS)
CC(Cl)C(=O)c1ccc2c(c1)CCN2C(=O)C1CC1 (configuration not stated)	Diaph inh CS 62
COc1ccccc1NC(=O)CCCCCN1C(=O)c2cccc([N+](=O)[O-])c2C1=O	none (no result: G6PDH CS, Diaph inh CS)
COc1cc(CN2CCC(C(=O)NC3CCCC3)CC2)cc(OC)c1O	G6PDH CS 53
Cc1ccc(N)c2c1OCCC2=O	Diaph inh CS 57
O=C(/C=C/c1ccco1)Nc1nc(-c2ccccc2)cs1	none
O=C(NCC(c1ccco1)N1CCCCC1)c1cccc(S(=O)(=O)Nc2ccc(F)cc2)c1 (configuration not stated)	none (no result: G6PDH CS, Diaph inh CS)
Cc1cccc(OCCn2nc(C(=O)O)c3ccccc3c2=O)c1	none
COc1ccc([C@H]2C[C@H](n3cc(-c4ccc(F)cc4)nn3)[C@@H](O)CN2C(=O)C2CCCCC2)cc1	none (no result: G6PDH CS, HKDC1 inhibitor, Diaph inh CS)
O=C1CSC(=S)N1/N=C/c1ccc(O)c(O)c1O	PfG6PD inh 79 (no result: G6PDH CS, Diaph inh CS)
Cc1ccc(-n2c(N)c(C(=O)Nc3c(C)n(C)n(-c4ccccc4)c3=O)c3nc4ccccc4nc32)cc1	none
CCOc1cc(CNc2ccc3[nH]c(=O)[nH]c3c2)ccc1OCC(=O)NC(C)(C)C	Diaph inh CS 66
CC(C)N(C(=O)Nc1ccc2nccnc2c1)C(C)C	Diaph inh CS 65.0
COc1ccc(C(CNC(=O)c2cc(S(=O)(=O)N3CCN(c4ccccc4)CC3)ccc2Cl)N(C)C)cc1 (configuration not stated)	none (no result: G6PDH CS, Diaph inh CS)
CCC(=O)N1CCN(c2ccc(NC(=S)NC(=O)COc3ccccc3)cc2)CC1	Diaph inh CS 63.6
Cc1cc(C)c2nc(NNC(=O)c3cc(=O)c4ccccc4o3)sc2c1	Diaph inh CS 67
CSc1nc(=S)c2[nH]c(=S)[nH]c2[nH]1	PfG6PD inh 87.8 (no result: G6PDH CS, Diaph inh CS)
COc1cc(CN2CCC(C(=O)N3CCN(c4ccccc4F)CC3)CC2)cc(OC)c1O	G6PDH CS 54
Cc1cccc(NCc2ccc(O)c3ncccc23)c1C	Diaph inh CS 80.3
CCOC(=O)c1cn(-c2c(Cl)cccc2Cl)c2cc(Cl)c([N+](=O)[O-])cc2c1=O	Diaph inh CS 52.5
O=C(/C=C/c1ccc(Br)cc1)NC(=S)NNC(=O)c1ccco1	none
Cc1cccc(C(=O)Nc2ccc(C(=O)N/N=C/c3ccc(C)o3)cc2)c1	none (no result: G6PDH CS, Diaph inh CS)
